From ChEMBL document CHEMBL1146041, “Synthesis and SAR of pyrrolotriazine-4-one based Eg5 inhibitors” (Bioorg Med Chem Lett, 2006) come the findings set out here.

Common to all, as to type: ADME, organism-based
Common to all, as to design: dose 10 mg/kg

Data set [1] can be described thus: Mean residence time in mouse at 10 mg/kg. The note with it: in vivo. The gist of the method: (§1)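 Mice (n = 3) dosed at 10 mg/kg in 50% PEG400/50% water; pharmacokinetic parameters given as mean ± deviation.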
Data set [2] in a line: Clearance in mouse at 10 mg/kg. As to conditions: in vivo. The gist of the method:
as §1

Data set [3] is described as follows: Volume of distribution in mouse at 10 mg/kg. The note with it: in vivo, read-out: Vdss. The gist of the method: as §1
A short description of data set [4]: Half life in mouse at 10 mg/kg. As to conditions: in vivo. The method, boiled down: as §1

`Cc1ccc(C(=O)N(CCCN)C(c2nn3c(Cl)ccc3c(=O)n2Cc2ccccc2)C2CC2)cc1` (centres undefined) registered an MRT in data set [1] of 6.5 h. This compound came in with a clearance in data set [2] of 16 mL/min/kg. Moreover, the Vd in data set [3] was determined as 5.9 L/kg. Moreover, the half-life in data set [4] is 4.5 h.

Usually MRT stands for a mean duration of stay, worked out from the concentration-time curve. Broadly, the clearance is a measure of how efficiently the substance is removed, as volume per time. The low end stands for a low capacity for elimination, the high end for a high capacity for elimination. The term half-life denotes the time in which the quantity being followed falls by half.
